From ChEMBL document CHEMBL4359913, “Identification and characterization of benzo[d]oxazol-2(3H)-one derivatives as the first potent and selective small-molecule inhibitors of chromodomain protein CDYL” (Eur J Med Chem, 2019)
The source made the active and inactive calls. The rule behind the calls is not given here.

Tests used:
[1] = biological target: T1, Chromodomain Y-like protein (Mus musculus) (UniProt Q9WTK2); experiment: Inhibition of CDYL in C57BL/6 mouse cortical neurons as increase in MYT1 mRNA expression at 150 uM incubated for 24 hrs by RT-qPCR analysis
T1 sequence (whole entry): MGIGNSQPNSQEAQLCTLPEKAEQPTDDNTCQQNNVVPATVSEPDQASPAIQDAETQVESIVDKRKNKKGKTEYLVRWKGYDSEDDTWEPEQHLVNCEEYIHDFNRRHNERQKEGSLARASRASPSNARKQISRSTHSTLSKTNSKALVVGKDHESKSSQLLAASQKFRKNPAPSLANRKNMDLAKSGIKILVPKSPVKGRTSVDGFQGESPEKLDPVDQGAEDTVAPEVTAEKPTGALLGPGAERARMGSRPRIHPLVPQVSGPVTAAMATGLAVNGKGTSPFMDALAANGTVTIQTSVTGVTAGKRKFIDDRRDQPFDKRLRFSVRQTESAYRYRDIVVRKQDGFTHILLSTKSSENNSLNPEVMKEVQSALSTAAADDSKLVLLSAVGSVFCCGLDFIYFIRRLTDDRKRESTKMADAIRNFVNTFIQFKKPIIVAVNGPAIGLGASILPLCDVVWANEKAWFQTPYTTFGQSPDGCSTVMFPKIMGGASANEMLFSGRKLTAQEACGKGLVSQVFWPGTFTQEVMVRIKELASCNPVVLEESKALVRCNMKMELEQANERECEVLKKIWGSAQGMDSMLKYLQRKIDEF
Summary of the method: (§1)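 Mouse cortical or hippocampal neurons, dissociated with trypsin and kept in Neurobasal/B27, treated with 150 µM compound for 24 h. mRNA measured by SYBR green RT-qPCR with the 2^-ΔΔCt method, GAPDH as reference, relative to DMSO. Mean ± S.E.M. of triplicate experiments, Student's t-test.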

[2] = biological target: T1, Chromodomain Y-like protein (Mus musculus); experiment: Inhibition of CDYL in C57BL/6 mouse hippocampal neurons as increase in VGF mRNA expression at 150 uM incubated for 24 hrs by RT-qPCR analysis; summary of the method: as §1
[3] = biological target: T1, Chromodomain Y-like protein (Mus musculus); experiment: Inhibition of CDYL in C57BL/6 mouse hippocampal neurons assessed as induction of dendritic branching at 150 uM incubated for 24 hrs by DAPI staining confocal microscopic method
Summary of the method: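 Mouse hippocampal or cortical neurons on poly-D-lysine given 150 µM compound or DMSO at DIV 5 for 24 h, then fixed in 4% PFA. Stained for MAP2 with DAPI nuclei and imaged by confocal microscopy. Dendrite crossings counted by Sholl analysis at 10 µm intervals. Mean ± S.E.M. of triplicates, Student's t-test.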

[4] = biological target: T2, Chromodomain Y-like protein (Homo sapiens) (UniProt Q9Y232); experiment: Binding affinity to CDYL in human SH-SY5Y cells assessed as increase in protein thermal stability at 150 uM incubated for 10 mins at room temperature followed by exposure to 40 to 67 degC for 4 mins followed by cooling for 3 mins at room temperature by CETSA; assay type: cell-based
T2 sequence (whole entry): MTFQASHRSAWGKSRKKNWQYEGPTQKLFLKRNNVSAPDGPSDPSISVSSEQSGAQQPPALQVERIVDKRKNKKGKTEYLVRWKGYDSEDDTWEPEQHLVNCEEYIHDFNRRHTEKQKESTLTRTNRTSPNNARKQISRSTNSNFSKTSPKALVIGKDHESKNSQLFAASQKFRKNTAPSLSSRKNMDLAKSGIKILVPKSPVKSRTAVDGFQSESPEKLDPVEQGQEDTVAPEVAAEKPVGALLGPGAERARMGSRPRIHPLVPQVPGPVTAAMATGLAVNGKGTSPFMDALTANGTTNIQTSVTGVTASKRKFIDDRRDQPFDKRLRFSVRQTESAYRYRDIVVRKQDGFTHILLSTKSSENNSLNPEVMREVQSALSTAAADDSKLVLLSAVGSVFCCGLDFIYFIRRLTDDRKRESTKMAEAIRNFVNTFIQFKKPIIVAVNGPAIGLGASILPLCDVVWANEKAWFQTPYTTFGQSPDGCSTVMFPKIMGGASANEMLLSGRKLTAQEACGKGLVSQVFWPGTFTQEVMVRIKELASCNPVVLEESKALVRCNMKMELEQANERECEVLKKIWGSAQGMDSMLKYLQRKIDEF
Summary of the method: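 SH-SY5Y cells freeze-thawed three times in liquid nitrogen, lysate diluted with PBS, given 150 µM compound or DMSO for 10 min at room temperature. Aliquots heated at 40–67 °C for 4 min, cooled 3 min, spun at 13,000 g for 10 min at 4 °C. CDYL in the supernatant read by SDS-PAGE and Western blot, bands quantified by densitometry.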

[5] = biological target: T2, Chromodomain Y-like protein (Homo sapiens); experiment: Binding affinity to CDYL in human SH-SY5Y cells assessed as reduction in protein degradation incubated for 4 mins at 55 degC for 4 mins by CETSA; assay type: cell-based
Summary of the method: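 Lysates of SH-SY5Y cells, freeze-thawed three times, incubated with compound at 0–500 µM at 55 °C for 4 min. Supernatant isolated by centrifugation and CDYL read by immunoblot with densitometry.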

[6] = biological target: T2, Chromodomain Y-like protein (Homo sapiens); experiment: Inhibition of CDYL in human SH-SY5Y cells assessed as decrease in enrichment of CDYL at BDNF promoter site at 150 uM incubated for 24 hrs by ChIP-qPCR analysis; assay type: cell-based
Summary of the method: (§2)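 About 1×10^7 SH-SY5Y cells given 150 µM compound or DMSO for 24 h, fixed in 1% formaldehyde for 10 min. Chromatin immunoprecipitated overnight-style (12 h, 4 °C) with CDYL or H3K27me3 antibody, captured on Protein A/G beads, washed, decrosslinked at 65 °C. Promoter DNA quantified by qPCR, mean ± S.E.M. of triplicate experiments, Student's t-test.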

[7] = biological target: T2, Chromodomain Y-like protein (Homo sapiens); experiment: Inhibition of CDYL in human SH-SY5Y cells assessed as increase in VGF mRNA expression incubated for 24 hrs by RT-qPCR analysis; assay type: cell-based
Summary of the method: (§3)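 SH-SY5Y or HEK-293T cells grown in DMEM with 10% FBS and treated with compound for 24 h. mRNA quantified by SYBR green RT-qPCR after DNase treatment, 2^-ΔΔCt method with GAPDH as reference, relative to DMSO. Mean ± S.E.M. of triplicate experiments, Student's t-test.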

[8] = biological target: T2, Chromodomain Y-like protein (Homo sapiens); experiment: Inhibition of CDYL in human SH-SY5Y cells assessed as increase in MYT1 mRNA expression incubated for 24 hrs by RT-qPCR analysis; assay type: cell-based; summary of the method: as §3
SH-SY5Y [9] = experiment: Effect on CDYL recruitment onto HOXA3 promoter site in human SH-SY5Y cells at 150 uM incubated for 24 hrs by ChIP-qPCR analysis; assay type: functional, cell-based; summary of the method: as §2
SH-SY5Y [10] = experiment: Effect on enrichment of H3K27me3 at HOXA3 promoter site in human SH-SY5Y cells at 150 uM incubated for 24 hrs by ChIP-qPCR analysis; assay type: functional, cell-based; summary of the method: as §2
[11] = biological target: T2, Chromodomain Y-like protein (Homo sapiens); experiment: Inhibition of CDYL in human HEK293T cells assessed as increase in BDNF mRNA expression at 50 to 200 uM incubated for 24 hrs by RT-qPCR analysis; assay type: cell-based; summary of the method: as §3
[12] = biological target: T1, Chromodomain Y-like protein (Mus musculus); experiment: Inhibition of CDYL in C57BL/6 mouse cortical neurons as increase in VGF mRNA expression at 150 uM incubated for 24 hrs by RT-qPCR analysis; summary of the method: as §1

Q: Which results are given for O=C(Cn1c(=O)oc2ccccc21)N1CCC(N2CCCC2)CC1?
A: Activity [1]: Active; Activity [2]: Active; Activity [3]: Active; Activity [4]: Active; inhibition [5]: Dose-dependent effect; inhibition [6]: Active; Activity [7]: Dose-dependent effect; Activity [8]: Dose-dependent effect; Activity (SH-SY5Y [9]): inactive; Activity (SH-SY5Y [10]): inactive; Activity [11]: Active; Activity [12]: Active
